Source: PubChem (The Scripps Research Institute Molecular Screening Center)
TAAR1 antag = human TAAR1 antagonism; Q96RJ0; CHO RD-HGA16 TAAR1, Fluo-8 calcium fluorescence, antagonist; inhibition, % at 3 µM; hit rate 1.5% among 360,000;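 active = inhibition above a per-plate cutoff, the mean inhibition of test compounds on that plate plus 3 SD, cut at about 49% in these data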;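 note: 0% = DMSO plus EC80 beta-PEA response and 100% = DMSO alone without agonist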
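Test system – hTAAR1-expressing CHO RD-HGA16 cells, Gα16-coupled · Also added – β-PEA at EC80 concentration, post-compound challenge · Compound – 3 µM, single point · Incubation – dye loading 75 min at 37 °C, then 30 min room temperature · Measured by – Fluo-8 intracellular calcium dye fluorescence, real-time kinetic reads · Benchmarks – vehicle and agonist controls · Replicates – singlicate, one well per test compound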
TAAR1 agonist = agonists of human TAAR1; CHO RD-HGA16 TAAR1, Fluo-8 calcium fluorescence; vehicle wells 0%, saturating PEA agonist 100%; activation, % at 3 µM; Q96RJ0; hit rate 0.99% among 360,000; AID 624467;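 active = activation above the mean activation of all test compounds in the run plus 3 SD, cut at about 38% in these data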
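Signal – calcium-sensitive Fluo-8 signal, excitation 470-495, emission 515-575 nm · System – RD-HGA16 (CHO) cells co-expressing Gα16 and hTAAR1 · Incubation – 17-24 h seeding, 75 min 37 °C dye, 30 min RT · Compound dosing – 3 µM single concentration · Repeats – no replicates (n 1)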
OX1R antag-1 = antagonists of human orexin 1 receptor | O43613 | CHO/OX1R cells, Fluo-8 calcium fluorescence, orexin A | inhibition, % at 5 µM | hit rate 0.43% among 330,000 | AID 434989;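 active = inhibition above its plate's threshold, mean inhibition of all tested compounds on the plate plus 3 SD, cut at about 37% in these data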;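 note: 0% = orexin A challenge wells and 100% = SB-334867-A antagonist wells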
Target sequence (O43613 whole entry, looked up): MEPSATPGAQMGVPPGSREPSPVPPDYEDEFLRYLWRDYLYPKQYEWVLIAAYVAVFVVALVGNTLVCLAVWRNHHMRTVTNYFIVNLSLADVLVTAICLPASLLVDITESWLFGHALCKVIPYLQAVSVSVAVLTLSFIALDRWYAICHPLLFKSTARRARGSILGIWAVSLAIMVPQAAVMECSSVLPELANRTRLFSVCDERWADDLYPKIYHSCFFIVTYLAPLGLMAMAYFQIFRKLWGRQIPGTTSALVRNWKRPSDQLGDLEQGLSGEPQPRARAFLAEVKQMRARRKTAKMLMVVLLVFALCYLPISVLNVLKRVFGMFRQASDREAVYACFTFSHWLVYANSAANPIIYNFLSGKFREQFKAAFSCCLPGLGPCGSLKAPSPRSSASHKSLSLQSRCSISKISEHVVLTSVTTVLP
OX1R antag-2 = blocks the human orexin 1 receptor; inhibition, % at 6.6 µM; OX1R-expressing cells, FRET antagonist read-out; hit rate 1.8% among 330,000; in the data active = inhibition mostly above about 38%, no sharp cut-off; inactive = mostly below about 40%;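 note: 0% = agonist challenge alone and 100% = reference antagonist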
CHO parental Ca = counter-screen for OX1R antagonists: effect in parental CHO cells | parental CHO-K1, ATP-induced calcium, Fluo-8 fluorescence | inhibition, % at 5.6 µM | hit rate 0.63% among 330,000 | AID 463079;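 active = inhibition above that plate's mean sample inhibition plus 3 SD, cut at about 26% in these data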;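 note: 0% = ATP-challenged DMSO wells and 100% = DMSO wells without ATP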
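material = parental CHO cells | also added = ATP as calcium-mobilizing challenge | dosing = single point at 5.6 µM | detection = intracellular calcium via Fluo-8 no-wash fluorescent dye | read-out = % inhibition | benchmarks = low control ATP plus DMSO, high control DMSO only | repeats = one well per compound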
TAAR1 ag conf = human TAAR1 agonism, confirmed; activation, % at 3 µM; AID 651783; hit rate 82% among 2,400; shares compounds with TAAR1 agonist; CHO RD-HGA16 TAAR1, Fluo-8 calcium fluorescence; scaled: DMSO 0%, maximal phenethylamine 100%;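 active = activation above a cutoff set at the run's mean compound activation plus 3 SD, cut at about 39% in these data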
Ga16 nonsel ag = nonselective agonism, TAAR1 counter-screen; hit rate 50% among 2,400; CHO-Ga16 parental, Fluo-8 calcium fluorescence; normalized to maximal ATP response, DMSO zero; shares compounds with TAAR1 agonist; activation, % at 3 µM;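 active = activation above the run cutoff, the mean activation over all tested wells plus 3 SD, cut at about 12% in these data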;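 note: 0% = DMSO wells and 100% = maximal ATP response on the peak over basal ratio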
TAAR1 desens = TAAR1 response desensitization, agonist counter-screen; shares compounds with TAAR1 agonist; CHO RD-HGA16 hTAAR1, Fluo-8 calcium, beta-PEA response inhibition; inhibition, % at 3 µM; hit rate 46% among 2,400;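 active = inhibition above the run cutoff, the mean inhibition of all test compounds plus 3 SD, cut at about 49% in these data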;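 note: beta-PEA stimulus applied at its EC80; loss of beta-PEA calcium signal after compound pretreatment read as receptor desensitization; 0% = DMSO with beta-PEA at EC80 and 100% = DMSO alone without agonist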
Ga16 antag count = counter-screen for TAAR1 agonists: nonselective Ga16 antagonists; AID 651952; inhibition, % at 3 µM; shares compounds with TAAR1 agonist; hit rate 39% among 2,400; CHO-Ga16 ATP-induced calcium, Fluo-8 fluorescence;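 active = inhibition above the plate's mean compound inhibition plus 3 SD, computed per plate, cut at about 22% in these data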;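 note: 0% = EC80 ATP with DMSO and 100% = DMSO wells without ATP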
An asterisk follows results filed as active; / = no result given. Sampled rows, rich in hits. Any-hit rate of the full collection: about 4%.

SMILES | TAAR1 antag | TAAR1 agonist | OX1R antag-1 | OX1R antag-2 | CHO parental Ca | TAAR1 ag conf | Ga16 nonsel ag | TAAR1 desens | Ga16 antag count
O=C1NC(=O)N(c2cccc(Cl)c2)C(=O)/C1=C\c1ccc(Sc2nc3ccccc3[nH]2)o1 | 75* | 118* | 62* | 9 | 39* | 26 | 32* | 29 | 38*
O=C(Nc1ccc(Cl)cc1)Nc1nccs1 | 33 | 50* | -7 | 44 | -7 | 56* | 8 | 34 | 22*
Cc1ccc(C(=O)NCCN2CCC3(CC2)C(=O)NCN3c2ccccc2)cc1 | 99* | 86* | / | / | / | 53* | 41* | 98* | 84*
O=C(O)C1C2c3ccccc3C(O)C1(C(=O)O)c1ccccc12 (stereo not drawn) | -16 | 6 | / | / | / | / | / | / | /
COc1ccc(-n2nnnc2C(c2ccccc2OC(F)(F)F)N2CCC(n3c(=O)[nH]c4ccccc43)CC2)cc1 (stereo not drawn) | 31 | 0 | / | / | / | / | / | / | /
O=C(NCCN1CCC2(CC1)C(=O)NCN2c1ccccc1)C(c1ccccc1)c1ccccc1 | 93* | 58* | / | / | / | 33 | 24* | 76* | 62*
CCC(c1nnnn1-c1ccc(OC)cc1)N1CCC(n2c(=O)[nH]c3ccccc32)CC1 (stereo not drawn) | 36 | 14 | / | / | / | / | / | / | /
CN1CC(C(=O)c2cccs2)C(c2ccc(Cl)cc2)C1 (stereo not drawn) | -23 | 1 | -15 | 10 | -14 | / | / | / | /
CN1CC(C(=O)c2ccc(Cl)cc2)C(c2ccccc2)C1 (stereo not drawn) | 2 | 45* | -25 | 11 | -28 | 75* | 13* | 36 | 11
